Calls of active or inactive are those of the source. The calls are words filed in the database; no cut-off is given here.
What was measured:
Parastagonospora nodorum [1] = assay: Antifungal activity against Stagonospora nodorum infected in wheat seedlings at 10 ppm relative to control; assay type: functional
How it was run: (§1)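 Wheat seedlings, treated the day before, inoculated with a Stagonospora nodorum spore suspension. Held in a saturated atmosphere at 20 °C for 48 h, then 5 days in a growth chamber at 22 °C, then disease rated. Rates in ppm. Scored as percent control relative to untreated control plants.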

Parastagonospora nodorum [2] = assay: Antifungal activity against Stagonospora nodorum infected in wheat seedlings at 2 ppm relative to control; assay type: functional; how it was run: as §1
[3] = Antiproliferative activity against human Rhabdomyosarcoma cells after 96 hrs by MTS assay; assay type: functional, cell-based; conditions: Rhabdomyosarcoma cell
How it was run: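 Rhabdomyosarcoma cells (ATCC CCL-136) seeded at 10,000 cells/well and allowed to adhere 1–3 h. Medium then replaced with compound-containing medium over a concentration range. Grown 96 h at 37 °C, 5% CO2. Viable cells read by MTS/PMS formazan after 3–4 h at 37 °C, absorbance 490 nm. Data normalized to solvent-only wells; IC50 in nM.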

Botrytis cinerea [4] = assay: Antifungal activity against Botryotinia fuckeliana infected in orange pixie tomato seedlings at 10 ppm relative to control; assay type: functional
How it was run: (§2)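 Orange Pixie tomato seedlings sprayed to run-off with test suspension, then inoculated next day with a Botryotinia fuckeliana spore suspension. Kept saturated at 20 °C for 48 h, then 1 more day at 24 °C in a growth chamber before rating. Rates in ppm. Expressed as percent control relative to untreated control plants.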

Puccinia triticina [5] = assay: Antifungal activity against Puccinia recondita f. sp. tritici infected in wheat seedlings at 40 ppm relative to control; assay type: functional
How it was run: (§3)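 Test suspension sprayed to run-off on Stevens wheat seedlings. Next day inoculated with a Puccinia recondita f. sp. tritici spore suspension. Held 24 h in a saturated atmosphere at 20 °C, then 7 days in a 20 °C growth chamber before disease rating. Rates in ppm. Given as percent control versus untreated control plants.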

Puccinia triticina [6] = assay: Antifungal activity against Puccinia recondita f. sp. tritici infected in wheat seedlings at 200 ppm relative to control; assay type: functional; how it was run: as §3
Botrytis cinerea [7] = assay: Antifungal activity against Botryotinia fuckeliana infected in orange pixie tomato seedlings at 40 ppm relative to control; assay type: functional; how it was run: as §2
Puccinia triticina [8] = assay: Antifungal activity against Puccinia recondita f. sp. tritici infected in wheat seedlings at 2 ppm relative to control; assay type: functional; how it was run: as §3
Parastagonospora nodorum [9] = assay: Antifungal activity against Stagonospora nodorum infected in wheat seedlings at 40 ppm relative to control; assay type: functional; how it was run: as §1
Puccinia triticina [10] = assay: Antifungal activity against Puccinia recondita f. sp. tritici infected in wheat seedlings at 10 ppm relative to control; assay type: functional; how it was run: as §3
Botrytis cinerea [11] = assay: Antifungal activity against Botryotinia fuckeliana infected in orange pixie tomato seedlings at 2 ppm relative to control; assay type: functional; how it was run: as §2
Parastagonospora nodorum [12] = assay: Antifungal activity against Stagonospora nodorum infected in wheat seedlings at 200 ppm relative to control; assay type: functional; how it was run: as §1
Botrytis cinerea [13] = assay: Antifungal activity against Botryotinia fuckeliana infected in orange pixie tomato seedlings at 200 ppm relative to control; assay type: functional; how it was run: as §2
Tubulin (Bos taurus) [14] = biological target: T1, Tubulin (Bos taurus) (UniProt Q6B856+Q862L2+Q862F3); assay: Induction of bovine tubulin polymerization at 3 uM by microplate reader; assay type: protein assay
How it was run: (§4)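 Purified bovine tubulin at 4 mg/ml in 80 mM PIPES pH 6.9, 0.5 mM EGTA, 2 mM MgCl2, 1 mM GTP. Compound added at reaction start at constant DMSO. Polymerization started at 37 °C and followed over time by absorbance at 340 nm. Controls: paclitaxel 10 µM (positive) and 0.5% DMSO (negative).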

Tubulin (Bos taurus) [15] = biological target: T1, Tubulin (Bos taurus); assay: Induction of bovine tubulin polymerization at 10 uM by microplate reader; assay type: protein assay; how it was run: as §4

Structure (SMILES): CC[C@H](C)Cn1c(-c2c(F)cc(OC)cc2F)c(Cl)nc(-n2cccn2)c1=O
- Activity (Parastagonospora nodorum [1]): 100%
- Activity (Parastagonospora nodorum [2]): 69%
- IC50 [3]: 10 nM
- Activity (Botrytis cinerea [4]): 99%
- Activity (Puccinia triticina [5]): 100%
- Activity (Puccinia triticina [6]): 100%
- Activity (Botrytis cinerea [7]): 99%
- Activity (Puccinia triticina [8]): 99%
- Activity (Parastagonospora nodorum [9]): 100%
- Activity (Puccinia triticina [10]): 100%
- Activity (Botrytis cinerea [11]): 99%
- Activity (Parastagonospora nodorum [12]): 100%
- Activity (Botrytis cinerea [13]): 99%

Structure (SMILES): CCC(C)Cn1c(-c2c(F)cc(F)cc2F)c(Cl)nc(-n2cccn2)c1=O (centres undefined)
- Activity (Parastagonospora nodorum [1]): 98%
- Activity (Parastagonospora nodorum [2]): 0%
- Activity (Botrytis cinerea [4]): 100%
- Activity (Puccinia triticina [5]): 100%
- Activity (Puccinia triticina [6]): 100%
- Activity (Botrytis cinerea [7]): 100%
- Activity (Puccinia triticina [8]): 89%
- Activity (Parastagonospora nodorum [9]): 100%
- Activity (Puccinia triticina [10]): 100%
- Activity (Botrytis cinerea [11]): 100%
- Activity (Parastagonospora nodorum [12]): 100%
- Activity (Botrytis cinerea [13]): 100%

Structure (SMILES): CC(C)Cn1c(-c2c(F)cccc2F)c(Cl)nc(-c2cn(C)cn2)c1=O
- Activity (Parastagonospora nodorum [1]): 0%
- Activity (Parastagonospora nodorum [2]): 0%
- Activity (Botrytis cinerea [4]): 0%
- Activity (Puccinia triticina [5]): 97%
- Activity (Puccinia triticina [6]): 99%
- Activity (Botrytis cinerea [7]): 99%
- Activity (Puccinia triticina [8]): 0%
- Activity (Parastagonospora nodorum [9]): 67%
- Activity (Puccinia triticina [10]): 0%
- Activity (Botrytis cinerea [11]): 0%
- Activity (Parastagonospora nodorum [12]): 97%
- Activity (Botrytis cinerea [13]): 100%

Structure (SMILES): CC(C)Cn1c(-c2c(F)cc(F)cc2F)c(Cl)nc(-n2cccn2)c1=O
- Activity (Parastagonospora nodorum [1]): 90%
- Activity (Tubulin (Bos taurus) [14]): Active
- Activity (Parastagonospora nodorum [2]): 0%
- Activity (Botrytis cinerea [4]): 100%
- Activity (Puccinia triticina [5]): 100%
- Activity (Puccinia triticina [6]): 100%
- Activity (Botrytis cinerea [7]): 100%
- Activity (Puccinia triticina [8]): 92%
- Activity (Parastagonospora nodorum [9]): 100%
- Activity (Puccinia triticina [10]): 100%
- Activity (Botrytis cinerea [11]): 100%
- Activity (Parastagonospora nodorum [12]): 100%
- Activity (Botrytis cinerea [13]): 100%

Structure (SMILES): CC[C@H](C)Cn1c(-c2c(F)cc(OCCCN(C)C)cc2F)c(Cl)nc(-n2cccn2)c1=O
- Activity (Parastagonospora nodorum [1]): 0%
- Activity (Parastagonospora nodorum [2]): 0%
- IC50 [3]: 1.3 nM
- Activity (Botrytis cinerea [4]): 94%
- Activity (Puccinia triticina [5]): 99%
- Activity (Puccinia triticina [6]): 100%
- Activity (Botrytis cinerea [7]): 94%
- Activity (Puccinia triticina [8]): 0%
- Activity (Parastagonospora nodorum [9]): 0%
- Activity (Puccinia triticina [10]): 89%
- Activity (Botrytis cinerea [11]): 0%
- Activity (Parastagonospora nodorum [12]): 94%

Structure (SMILES): CC(=O)O[C@H]1C(=O)[C@@]2(C)[C@H]([C@H](OC(=O)c3ccccc3)[C@]3(O)C[C@H](OC(=O)[C@H](O)[C@@H](NC(=O)c4ccccc4)c4ccccc4)C(C)=C1C3(C)C)[C@]1(OC(C)=O)CO[C@@H]1C[C@@H]2O [PACLITAXEL]
- IC50 [3]: 8.4 nM
- Activity (Puccinia triticina [6]): 95%
- Activity (Tubulin (Bos taurus) [15]): Active
- Activity (Parastagonospora nodorum [12]): 91%
- Activity (Botrytis cinerea [13]): 0%

Structure (SMILES): CC(C)Cn1c(-c2ccc(F)cc2Cl)c(Cl)nc(-n2cccn2)c1=O
- Activity (Parastagonospora nodorum [1]): 99%
- Activity (Parastagonospora nodorum [2]): 0%
- Activity (Botrytis cinerea [4]): 100%
- Activity (Puccinia triticina [5]): 100%
- Activity (Puccinia triticina [6]): 100%
- Activity (Botrytis cinerea [7]): 100%
- Activity (Puccinia triticina [8]): 83%
- Activity (Parastagonospora nodorum [9]): 100%
- Activity (Puccinia triticina [10]): 100%
- Activity (Botrytis cinerea [11]): 100%
- Activity (Parastagonospora nodorum [12]): 100%
- Activity (Botrytis cinerea [13]): 100%

Structure (SMILES): CC[C@H](C)Cn1c(-c2c(F)cc(OCCN(C)C)cc2F)c(Cl)nc(-n2cccn2)c1=O
- IC50 [3]: 210 nM
- Activity (Botrytis cinerea [4]): 0%
- Activity (Puccinia triticina [5]): 91%
- Activity (Puccinia triticina [6]): 100%
- Activity (Botrytis cinerea [7]): 68%
- Activity (Puccinia triticina [10]): 55%
- Activity (Botrytis cinerea [13]): 99%

Structure (SMILES): CC[C@H](C)Cn1c(-c2c(F)cc(OCCCNC)cc2F)c(Cl)nc(-n2cccn2)c1=O.Cl
- Activity (Parastagonospora nodorum [1]): 33%
- Activity (Parastagonospora nodorum [2]): 0%
- IC50 [3]: 0.6 nM
- Activity (Botrytis cinerea [4]): 99%
- Activity (Puccinia triticina [5]): 100%
- Activity (Puccinia triticina [6]): 100%
- Activity (Botrytis cinerea [7]): 99%
- Activity (Puccinia triticina [8]): 68%
- Activity (Parastagonospora nodorum [9]): 88%
- Activity (Puccinia triticina [10]): 99%
- Activity (Botrytis cinerea [11]): 21%
- Activity (Parastagonospora nodorum [12]): 100%
- Activity (Botrytis cinerea [13]): 100%

Structure (SMILES): CC[C@H](C)Cn1c(-c2c(F)cc(F)cc2F)c(Cl)nc(-n2cccn2)c1=O
- Activity (Parastagonospora nodorum [1]): 99%
- Activity (Parastagonospora nodorum [2]): 0%
- IC50 [3]: 20 nM
- Activity (Botrytis cinerea [4]): 100%
- Activity (Puccinia triticina [5]): 100%
- Activity (Botrytis cinerea [7]): 100%
- Activity (Puccinia triticina [8]): 99%
- Activity (Parastagonospora nodorum [9]): 100%
- Activity (Puccinia triticina [10]): 100%
- Activity (Botrytis cinerea [11]): 100%

Structure (SMILES): CC(C)Cn1c(-c2c(F)cccc2F)c(Cl)nc(-n2cccn2)c1=O
- Activity (Parastagonospora nodorum [1]): 92%
- Activity (Tubulin (Bos taurus) [14]): Active
- Activity (Parastagonospora nodorum [2]): 0%
- Activity (Botrytis cinerea [4]): 97%
- Activity (Puccinia triticina [5]): 100%
- Activity (Botrytis cinerea [7]): 99%
- Activity (Puccinia triticina [8]): 28%
- Activity (Parastagonospora nodorum [9]): 99%
- Activity (Puccinia triticina [10]): 100%
- Activity (Botrytis cinerea [11]): 75%

From ChEMBL document CHEMBL3739347, “Tubulin modulating antifungal and antiproliferative pyrazinone derivatives” (Bioorg Med Chem, 2016)
